Laboratory results published in ChEMBL document CHEMBL2331188, “Synthesis and biochemical activities of antiproliferative amino acid and phosphate derivatives of microtubule-disrupting β-lactam combretastatins” (Eur J Med Chem, 2013).
In brackets after ≈: the same amount, converted by molar mass. Blank lines part the entries; values can stand above or below the compound they belong to. Activity calls are given as the source filed them. No cut-off for these calls is given here.

Key:
MCF7 [1] = assay: Induction of cell cycle arrest in human MCF7 cells assessed as accumulation of cells in G2/M phase at 100 nM after 48 hrs by propidium iodide staining based flow cytometry; assay type: functional
Outline: (§1)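 MCF-7 cells seeded at 1 × 10⁵ cells/cm³ and treated after 24 h for 48 h; vehicle was 1% ethanol v/v. Cells were fixed in 70% ethanol:PBS overnight at −20 °C, then stained with RNase 0.5 mg/mL and propidium iodide 0.15 mg/mL for 30 min at 37 °C. Analysed by flow cytometry, at least 10,000 gated cells, sub-diploid counted as sub-G1. Mean ± SEM of at least three experiments; one-way ANOVA with Bonferroni test.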

MCF7 [2] = assay: Induction of cell cycle arrest in human MCF7 cells assessed as accumulation of cells in sub-G1 phase at 100 nM after 48 hrs by propidium iodide staining based flow cytometry; assay type: functional; outline: as §1
MCF7 [3] = assay: Induction of mitotic catastrophe in human MCF7 cells at 100 nM after 16 hrs by immunofluorescence analysis; assay type: functional, cell-based
Outline: (§2)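 MCF-7 cells seeded at 1 × 10⁵ per well on chamber slides and treated 16 h; vehicle was 1% ethanol v/v. Fixed in methanol at −20 °C for 30 min and blocked in 5% BSA/PBST. Stained with anti-α-tubulin DM1A (1:20) and then FITC anti-mouse (1:100), each 1 h at room temperature, with DAPI counterstain. Imaged by confocal microscopy; three separate experiments.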

MCF7 [4] = assay: Induction of microtubule depolymerization in human MCF7 cells assessed as complete loss of microtubule formation at 100 nM after 16 hrs by immunofluorescence analysis; assay type: cell-based; outline: as §2
[5] = Inhibition of bovine brain tubulin polymerization measured every 30s for 30 mins by spectrophotometric analysis; design: species or system Bos taurus
Bos taurus [6] = species: Bos taurus; assay: Inhibition of bovine brain tubulin polymerization measured every 30s for 60 mins by spectrophotometric analysis
MCF7 [7] = assay: Antiproliferative activity against human MCF7 cells assessed as inhibition of cell growth after 72 hrs by MTT assay; assay type: functional, cell-based; settings: MCF7, 72 h
Outline: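 MCF-7 cells in MEM with 10% FBS, 2 mM L-glutamine, penicillin/streptomycin and 1% non-essential amino acids. Seeded at 2.5 × 10⁴ cells/mL, grown 24 h at 37 °C, then dosed from ethanol stocks over 1 nM–100 µM for 72 h; vehicle was ethanol 1% v/v. Read-out was MTT at 1 mg/mL for 2 h, solubilised in DMSO, absorbance relative to control as 100% viability. Triplicate; mean ± S.E.M of at least three experiments.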

[8] = Aqueous solubility of the compound after 24 hrs by HPLC analysis; assay type: physicochemical; settings: aqueous medium
Outline: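 Compound was shaken in water at 300 shakes/min for 24 h, then filtered. The filtrate was quantified by HPLC on a C18 column with acetonitrile/water 70:30 at 1 mL/min, detection at 254 nm. The value is the maximum of n = 3.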

Bos taurus [9] = species: Bos taurus; assay: Inhibition of bovine brain tubulin polymerization at 10 uM measured every 30s for 60 mins by spectrophotometric analysis
[10] = Half life in human plasma at pH 4 to 9; assay type: ADME, cell-free
Colon 26 = assay: Antiproliferative activity against mouse Colon 26 cells assessed as inhibition of cell growth; assay type: functional, cell-based
[11] = Solubility in human plasma at pH 7.2 to 7.5; assay type: ADME, cell-free
[12] = Solubility in human plasma; assay type: ADME, cell-free
MCF7 [13] = assay: Induction of cell cycle arrest in human MCF7 cells assessed as accumulation of cells in G2/M phase at 1 uM after 48 hrs by propidium iodide staining based flow cytometry; assay type: functional; outline: as §1
MCF7 [14] = assay: Induction of cell cycle arrest in human MCF7 cells assessed as accumulation of cells in sub-G1 phase at 1 uM after 48 hrs by propidium iodide staining based flow cytometry; assay type: functional; outline: as §1
MCF7 [15] = assay: Induction of mitotic catastrophe in human MCF7 cells at 1 uM after 16 hrs by immunofluorescence analysis; assay type: functional, cell-based; outline: as §2
MCF7 [16] = assay: Induction of microtubule depolymerization in human MCF7 cells assessed as complete loss of microtubule formation at 1 uM after 16 hrs by immunofluorescence analysis; assay type: cell-based; outline: as §2

Structure (SMILES): COc1ccc([C@H]2[C@H](c3ccc(NC(=O)[C@@H](N)Cc4ccccc4)cc3)C(=O)N2c2cc(OC)c(OC)c(OC)c2)cc1
Activity (MCF7 [1]): Active
Activity (MCF7 [2]): Active
Activity (MCF7 [3]): Active
Activity (MCF7 [4]): Active
IC50 [5]: 2400 nM
inhibition (Bos taurus [6]): Dose-dependent effect
IC50 (MCF7 [7]): 27 nM
solubility at 24 h [8]: 140 µg/mL (≈ 241 µM)

Structure (SMILES): COc1ccc([C@H]2[C@H](c3ccccc3)C(=O)N2c2cc(OC)c(OC)c(OC)c2)cc1OP(=O)(O)O
Activity (MCF7 [1]): Active
Activity (MCF7 [2]): Active
inhibition (Bos taurus [9]): inactive
IC50 (MCF7 [7]): 71 nM
solubility at 24 h [8]: 300 µg/mL (≈ 582 µM)

Structure (SMILES): COc1ccc([C@H]2[C@H](c3ccccc3)C(=O)N2c2cc(OC)c(OC)c(OC)c2)cc1NC(=O)CN
IC50 (MCF7 [7]): 1100 nM

Structure (SMILES): COc1ccc([C@H]2[C@H](c3ccc(NC(=O)[C@@H](N)CO)cc3)C(=O)N2c2cc(OC)c(OC)c(OC)c2)cc1
IC50 (MCF7 [7]): 860 nM

Structure (SMILES): COc1ccc([C@H]2[C@H](c3ccc(NC(=O)CN)cc3)C(=O)N2c2cc(OC)c(OC)c(OC)c2)cc1
IC50 (MCF7 [7]): 91 nM
half-life [10]: > 24 h
solubility at 24 h [8]: 60 µg/mL (≈ 122 µM)

Structure (SMILES): COc1ccc(/C=C\c2cc(OC)c(OC)c(OC)c2)cc1NC(=O)[C@@H](N)CO [OMBRABULIN]
IC50 (Colon 26): 27.2 nM
solubility [11]: 110 µg/mL (≈ 273 µM)
solubility [12]: 3300 µg/mL (≈ 8200 µM)

Structure (SMILES): COc1ccc([C@H]2[C@H](c3ccc(NC(=O)[C@@H](N)CCCCN)cc3)C(=O)N2c2cc(OC)c(OC)c(OC)c2)cc1
IC50 (MCF7 [7]): 690 nM

Structure (SMILES): COc1ccc([C@H]2[C@H](c3ccccc3)C(=O)N2c2cc(OC)c(OC)c(OC)c2)cc1N
half-life [10]: > 24 h

Structure (SMILES): COc1ccc([C@H]2[C@H](c3cccs3)C(=O)N2c2cc(OC)c(OC)c(OC)c2)cc1OP(=O)(O)O
Activity (MCF7 [1]): Active
Activity (MCF7 [2]): Active
Activity (MCF7 [3]): Active
Activity (MCF7 [4]): Active
IC50 (MCF7 [7]): 20 nM
solubility at 24 h [8]: 450 µg/mL (≈ 863 µM)

Structure (SMILES): COc1ccc([C@H]2[C@H](c3ccc(O)cc3)C(=O)N2c2cc(OC)c(OC)c(OC)c2)cc1O
half-life [10]: > 24 h

Structure (SMILES): COc1ccc(/C=C\c2cc(OC)c(OC)c(OC)c2)cc1N
solubility [12]: 3300 µg/mL (≈ 10500 µM)

Structure (SMILES): COc1ccc([C@H]2[C@H](c3ccccc3)C(=O)N2c2cc(OC)c(OC)c(OC)c2)cc1NC(=O)[C@@H](N)Cc1ccc(O)cc1
IC50 (MCF7 [7]): 740 nM

Structure (SMILES): CC[C@H](C)[C@H](N)C(=O)Nc1cc([C@H]2[C@H](c3ccccc3)C(=O)N2c2cc(OC)c(OC)c(OC)c2)ccc1OC
IC50 (MCF7 [7]): 1100 nM
solubility at 24 h [8]: 110 µg/mL (≈ 201 µM)

Now from value to compound, other results behind:

IC50 (MCF7 [7]): 1130 nM
Structure (SMILES): COc1ccc([C@H]2[C@H](c3ccccc3)C(=O)N2c2cc(OC)c(OC)c(OC)c2)cc1NC(=O)[C@@H](N)Cc1ccccc1

half-life [10]: > 24 h
Structure (SMILES): COc1ccc([C@H]2[C@H](c3ccc(N)cc3)C(=O)N2c2cc(OC)c(OC)c(OC)c2)cc1

IC50 (MCF7 [7]): 760 nM
solubility at 24 h [8]: 370 µg/mL (≈ 732 µM)
Structure (SMILES): COc1ccc([C@H]2[C@H](c3ccccc3)C(=O)N2c2cc(OC)c(OC)c(OC)c2)cc1NC(=O)[C@H](C)N

IC50 (MCF7 [7]): 780 nM
solubility at 24 h [8]: 200 µg/mL (≈ 383 µM)
Structure (SMILES): COc1ccc([C@H]2[C@H](c3ccccc3)C(=O)N2c2cc(OC)c(OC)c(OC)c2)cc1NC(=O)[C@@H](N)CO

IC50 [5]: 5200 nM
inhibition (Bos taurus [6]): Dose-dependent effect
IC50 (MCF7 [7]): 460 nM
half-life [10]: > 24 h
solubility at 24 h [8]: 110 µg/mL (≈ 206 µM)
Structure (SMILES): COc1ccc([C@H]2[C@H](c3ccccc3)C(=O)N2c2cc(OC)c(OC)c(OC)c2)cc1NC(=O)[C@@H](N)C(C)C
Activity (MCF7 [13]): Active
Activity (MCF7 [14]): Active
Activity (MCF7 [15]): Active
Activity (MCF7 [16]): Active

IC50 (MCF7 [7]): 9800 nM
Structure (SMILES): COc1ccc([C@H]2[C@H](c3ccccc3)C(=O)N2c2cc(OC)c(OC)c(OC)c2)cc1NC(=O)[C@@H](N)CCCCN

inhibition (Bos taurus [9]): inactive
IC50 (MCF7 [7]): 22 nM
half-life [10]: > 24 h
solubility at 24 h [8]: 140 µg/mL (≈ 263 µM)
Structure (SMILES): COc1ccc([C@H]2[C@H](c3ccc(O)cc3)C(=O)N2c2cc(OC)c(OC)c(OC)c2)cc1OP(=O)(O)O
Activity (MCF7 [1]): Active
Activity (MCF7 [2]): Active
Activity (MCF7 [3]): Active
Activity (MCF7 [4]): Active

IC50 (MCF7 [7]): 50 nM
solubility at 24 h [8]: 4 µg/mL (≈ 7.5 µM)
Structure (SMILES): COc1ccc([C@H]2[C@H](c3ccc(NC(=O)[C@@H](N)C(C)C)cc3)C(=O)N2c2cc(OC)c(OC)c(OC)c2)cc1

IC50 (MCF7 [7]): 35 nM
Structure (SMILES): COc1ccc([C@H]2[C@H](c3ccc(NC(=O)[C@H](C)N)cc3)C(=O)N2c2cc(OC)c(OC)c(OC)c2)cc1
